Results published in ChEMBL document CHEMBL1131259, “Synthesis and evaluation of diphenyl phosphonate esters as inhibitors of the trypsin-like granzymes A and K and mast cell tryptase” (J Med Chem, 1998).
Calls of active or inactive are those of the source. No cut-off for these calls is given here.

Key:
[1] = biological target: T1, Serine protease 1 (Bos taurus) (UniProt P00760); assay: Compound was evaluated to inhibit bovine trypsin; No inhibition
T1 sequence (whole entry): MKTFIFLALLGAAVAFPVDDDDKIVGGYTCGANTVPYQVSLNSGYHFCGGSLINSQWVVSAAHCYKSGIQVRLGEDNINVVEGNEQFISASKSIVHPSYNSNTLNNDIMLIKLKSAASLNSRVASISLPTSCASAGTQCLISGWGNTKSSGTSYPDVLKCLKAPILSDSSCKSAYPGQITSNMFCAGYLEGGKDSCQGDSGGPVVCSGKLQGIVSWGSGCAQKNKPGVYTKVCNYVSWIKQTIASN
Method in brief: (§1)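 Irreversible inhibition assayed by incubation at 25 °C in 0.1 M Hepes, 0.01 M CaCl2, pH 7.5 (2% DMSO), inhibitor 1.0–450 μM. Timed aliquots were read for residual activity on Cbz-Arg-SBzl with DTNB at 410 nm. Pseudo-first-order k_obs came from ln vt/vo vs time, using 5–10 points over 2–3 half-lives, three k_obs per inhibitor. DMSO-only controls were run. For no-inhibition lines, none was seen after 25 min.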

Tryptase (Homo sapiens) [2] = biological target: T2, Tryptase (Homo sapiens) (UniProt Q9BZJ3+Q15661+Q9NRR2); assay: Compound was evaluated to inhibit mast cell tryptase; No inhibition; format: protein assay
Method in brief: (§2)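 Human lung mast cell tryptase, high-molecular-weight form, heparin-free, active sites titrated with MUGB. Incubated with inhibitor at 25 °C in 0.1 M Hepes, 10% glycerol, 10 mM heparin, pH 7.5 (7.1% DMSO). […] DMSO controls were run.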

[3] = biological target: T3, Granzyme K (Rattus norvegicus) (UniProt P49864); assay: Compound was evaluated to inhibit rat granzyme K; No inhibition
T3 sequence (whole entry): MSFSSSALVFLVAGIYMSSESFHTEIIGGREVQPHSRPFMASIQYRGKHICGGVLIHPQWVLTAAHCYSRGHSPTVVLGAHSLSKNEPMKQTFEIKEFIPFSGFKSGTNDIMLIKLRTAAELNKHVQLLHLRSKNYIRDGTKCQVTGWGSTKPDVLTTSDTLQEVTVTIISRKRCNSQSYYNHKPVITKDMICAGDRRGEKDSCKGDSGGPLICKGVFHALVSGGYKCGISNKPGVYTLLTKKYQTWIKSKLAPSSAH
Method in brief: (§3)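 Native rat granzyme K, purified by size-exclusion in 1 M NaCl then MonoS cation exchange. Incubated with inhibitor (1.0–450 μM) at 25 °C in 0.1 M Hepes, 0.01 M CaCl2, pH 7.5 (7.1% DMSO). Timed aliquots were read for residual activity on Cbz-Arg-SBzl with DTNB at 405 nm. k_obs came from ln vt/vo vs time, one or two per inhibitor. For no-inhibition lines, none was seen after 25 min.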

[4] = biological target: T4, Granzyme A (Homo sapiens) (UniProt P12544); assay: Inhibition of human granzyme A
T4 sequence (whole entry): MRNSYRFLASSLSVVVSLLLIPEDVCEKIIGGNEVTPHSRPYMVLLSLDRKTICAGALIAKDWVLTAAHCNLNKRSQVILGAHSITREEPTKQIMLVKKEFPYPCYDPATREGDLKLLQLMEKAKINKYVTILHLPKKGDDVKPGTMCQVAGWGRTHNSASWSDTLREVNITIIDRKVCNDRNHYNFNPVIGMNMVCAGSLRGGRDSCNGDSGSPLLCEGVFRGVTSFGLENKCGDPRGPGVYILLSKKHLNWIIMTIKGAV
Method in brief: (§4)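 Recombinant human and rat granzyme A, incubated with inhibitor (1.0–450 μM) at 25 °C in 0.1 M Hepes, 0.01 M CaCl2, pH 7.5 (7.6% DMSO). Timed aliquots were read for residual activity on Cbz-Arg-SBzl with DTNB at 405 nm. k_obs came from ln vt/vo vs time over 5–10 points and 2–3 half-lives, two k_obs per inhibitor. DMSO controls were run.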

[5] = biological target: T1, Serine protease 1 (Bos taurus); assay: Inhibition of bovine trypsin; method in brief: as §1
[6] = biological target: T3, Granzyme K (Rattus norvegicus); assay: Inhibition of rat granzyme K; method in brief: as §3
Tryptase (Homo sapiens) [7] = biological target: T2, Tryptase (Homo sapiens); assay: Compound was evaluated to inhibit mast cell tryptase.; format: protein assay; settings: concentration not given here; method in brief: as §2
[8] = biological target: T5, Granzyme A (Rattus norvegicus) (UniProt Q8CJF4); assay: Inhibition of rat granzyme A.; method in brief: as §4
T5 sequence (whole entry): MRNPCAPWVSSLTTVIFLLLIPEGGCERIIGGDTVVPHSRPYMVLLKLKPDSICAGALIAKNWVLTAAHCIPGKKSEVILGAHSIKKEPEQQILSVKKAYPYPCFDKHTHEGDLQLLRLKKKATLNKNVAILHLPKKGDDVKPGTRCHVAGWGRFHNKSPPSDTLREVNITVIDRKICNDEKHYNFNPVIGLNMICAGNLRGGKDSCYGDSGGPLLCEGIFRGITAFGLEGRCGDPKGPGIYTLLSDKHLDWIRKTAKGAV

Tryptase (Homo sapiens) [9] = biological target: T2, Tryptase (Homo sapiens); assay: Inhibition of mast cell tryptase; format: protein assay; method in brief: as §2
[10] = biological target: T3, Granzyme K (Rattus norvegicus); assay: Compound was evaluated to inhibit rat granzyme K;No inhibition; method in brief: as §3

For `NCCCC(NC(=O)OCc1ccccc1)P(=O)(Oc1ccccc1)Oc1ccccc1` (stereo not given), the “K obs / 1” value [1] was “inactive”, the “K obs / 1” value (Tryptase (Homo sapiens) [2]) was “inactive” and the “K obs / 1” value [3] was “inactive”. It also gave a kobs/[I] (second-order inactivation rate constant) [4] of 0.6 M⁻¹ s⁻¹.

Molecule `N=C(N)c1ccc(C(NC(=O)[C@H](Cc2ccccc2)NC(=O)OCc2ccccc2)P(=O)(Oc2ccccc2)Oc2ccccc2)cc1` (stereo not given in full) has a K obs / 1 [5] of 17 M⁻¹ s⁻¹, a kobs/[I] (second-order inactivation rate constant) [6] of 13 M⁻¹ s⁻¹ and a kobs/[I] (second-order inactivation rate constant) [4] of 14 M⁻¹ s⁻¹. For the same molecule, the inhibition (Tryptase (Homo sapiens) [7]) was 5% and the K obs / 1 [8] was 8 M⁻¹ s⁻¹.

For `NC(N)c1ccc(C(NS(=O)(=O)c2cccc3ccccc23)P(=O)(Oc2ccccc2)Oc2ccccc2)cc1` (stereo not given), the K obs / 1 [5] was 170 M⁻¹ s⁻¹, the “K obs / 1” value [3] was “inactive” and the kobs/[I] (second-order inhibition rate constant) (Tryptase (Homo sapiens) [9]) was 10 M⁻¹ s⁻¹. The kobs/[I] (second-order inactivation rate constant) [4] was 330 M⁻¹ s⁻¹ and the K obs / 1 [8] was 30 M⁻¹ s⁻¹.

For `C[C@H](NC(=O)[C@@H](CCCCNC(=O)OC(C)(C)C)NC(=O)OCc1ccccc1)C(=O)NC(c1ccc(C(N)N)cc1)P(=O)(Oc1ccccc1)Oc1ccccc1` (stereo not given in full), the K obs / 1 [5] was 3100 M⁻¹ s⁻¹, the “K obs / 1” value [3] was “inactive” and the kobs/[I] (second-order inhibition rate constant) (Tryptase (Homo sapiens) [9]) was 8.5 M⁻¹ s⁻¹. For the same molecule, the kobs/[I] (second-order inactivation rate constant) [4] was 110 M⁻¹ s⁻¹.

With `C[C@H](NC(=O)[C@@H](CCCCN)NC(=O)OCc1ccccc1)C(=O)NC(c1ccc(C(N)N)cc1)P(=O)(Oc1ccccc1)Oc1ccccc1` (stereo not given in full) the K obs / 1 [5] was 3140 M⁻¹ s⁻¹, the “K obs / 1” value [3] was “inactive” and the kobs/[I] (second-order inhibition rate constant) (Tryptase (Homo sapiens) [9]) was 2 M⁻¹ s⁻¹. The kobs/[I] (second-order inactivation rate constant) [4] was 90 M⁻¹ s⁻¹.

In the case of `C[C@H](NC(=O)OCc1ccccc1)C(=O)NC(c1ccc(C(N)N)cc1)P(=O)(Oc1ccccc1)Oc1ccccc1` (stereo not given in full), the K obs / 1 [5] was 1850 M⁻¹ s⁻¹, the “K obs / 1” value [3] was “inactive” and the kobs/[I] (second-order inhibition rate constant) (Tryptase (Homo sapiens) [9]) was 0.8 M⁻¹ s⁻¹. The kobs/[I] (second-order inactivation rate constant) [4] was 1670 M⁻¹ s⁻¹ and the K obs / 1 [8] was 1270 M⁻¹ s⁻¹.

`N=C(N)c1ccc(C(NC(=O)/C=C/c2cccnc2)P(=O)(Oc2ccccc2)Oc2ccccc2)cc1` (stereo not given) was tested, and the “K obs / 1” value [1] was “inactive”, the kobs/[I] (second-order inactivation rate constant) [6] was 3 M⁻¹ s⁻¹ and the “K obs / 1” value (Tryptase (Homo sapiens) [2]) was “inactive”. It also gave a kobs/[I] (second-order inactivation rate constant) [4] of 5 M⁻¹ s⁻¹ and a K obs / 1 [8] of 1 M⁻¹ s⁻¹.

In the case of `CC(C)C[C@H](NC(=O)OCc1ccccc1)C(=O)NC(c1ccc(C(=N)N)cc1)P(=O)(Oc1ccccc1)Oc1ccccc1` (stereo not given in full), the K obs / 1 [5] was 50 M⁻¹ s⁻¹, the “K obs / 1” value [10] was “inactive” and the kobs/[I] (second-order inhibition rate constant) (Tryptase (Homo sapiens) [9]) was 0.3 M⁻¹ s⁻¹. It also gave a kobs/[I] (second-order inactivation rate constant) [4] of 6.3 M⁻¹ s⁻¹.

`N=C(N)c1ccc(C(NC(=O)[C@@H]2CCCN2C(=O)c2cccc(Oc3ccccc3)c2)P(=O)(Oc2ccccc2)Oc2ccccc2)cc1` (stereo not given in full) was tested, and the K obs / 1 [5] was 4080 M⁻¹ s⁻¹, the “K obs / 1” value [3] was “inactive” and the kobs/[I] (second-order inactivation rate constant) [4] was 330 M⁻¹ s⁻¹. The inhibition (Tryptase (Homo sapiens) [7]) was 7%.
